Experimental data from ChEMBL document CHEMBL1124773, “(Phosphinyloxy)acyl amino acid inhibitors of angiotensin converting enzyme. 2. Terminal amino acid analogues of (S)-1-[6-amino-2 [[hydroxy(4-phenylbutyl)phosphinyl]oxy]-1-oxohexyl]-L-proline” (J Med Chem, 1990).
pIC50: −log10 of the molar value.

Assays:
[1] = target: T1, Angiotensin-converting enzyme (Rattus norvegicus) (UniProt P47820); test: In vivo dose required to produce 50% inhibition against angiotensin I in normotensive rat after intravenous administration; type: functional, organism-based
T1 sequence (whole entry): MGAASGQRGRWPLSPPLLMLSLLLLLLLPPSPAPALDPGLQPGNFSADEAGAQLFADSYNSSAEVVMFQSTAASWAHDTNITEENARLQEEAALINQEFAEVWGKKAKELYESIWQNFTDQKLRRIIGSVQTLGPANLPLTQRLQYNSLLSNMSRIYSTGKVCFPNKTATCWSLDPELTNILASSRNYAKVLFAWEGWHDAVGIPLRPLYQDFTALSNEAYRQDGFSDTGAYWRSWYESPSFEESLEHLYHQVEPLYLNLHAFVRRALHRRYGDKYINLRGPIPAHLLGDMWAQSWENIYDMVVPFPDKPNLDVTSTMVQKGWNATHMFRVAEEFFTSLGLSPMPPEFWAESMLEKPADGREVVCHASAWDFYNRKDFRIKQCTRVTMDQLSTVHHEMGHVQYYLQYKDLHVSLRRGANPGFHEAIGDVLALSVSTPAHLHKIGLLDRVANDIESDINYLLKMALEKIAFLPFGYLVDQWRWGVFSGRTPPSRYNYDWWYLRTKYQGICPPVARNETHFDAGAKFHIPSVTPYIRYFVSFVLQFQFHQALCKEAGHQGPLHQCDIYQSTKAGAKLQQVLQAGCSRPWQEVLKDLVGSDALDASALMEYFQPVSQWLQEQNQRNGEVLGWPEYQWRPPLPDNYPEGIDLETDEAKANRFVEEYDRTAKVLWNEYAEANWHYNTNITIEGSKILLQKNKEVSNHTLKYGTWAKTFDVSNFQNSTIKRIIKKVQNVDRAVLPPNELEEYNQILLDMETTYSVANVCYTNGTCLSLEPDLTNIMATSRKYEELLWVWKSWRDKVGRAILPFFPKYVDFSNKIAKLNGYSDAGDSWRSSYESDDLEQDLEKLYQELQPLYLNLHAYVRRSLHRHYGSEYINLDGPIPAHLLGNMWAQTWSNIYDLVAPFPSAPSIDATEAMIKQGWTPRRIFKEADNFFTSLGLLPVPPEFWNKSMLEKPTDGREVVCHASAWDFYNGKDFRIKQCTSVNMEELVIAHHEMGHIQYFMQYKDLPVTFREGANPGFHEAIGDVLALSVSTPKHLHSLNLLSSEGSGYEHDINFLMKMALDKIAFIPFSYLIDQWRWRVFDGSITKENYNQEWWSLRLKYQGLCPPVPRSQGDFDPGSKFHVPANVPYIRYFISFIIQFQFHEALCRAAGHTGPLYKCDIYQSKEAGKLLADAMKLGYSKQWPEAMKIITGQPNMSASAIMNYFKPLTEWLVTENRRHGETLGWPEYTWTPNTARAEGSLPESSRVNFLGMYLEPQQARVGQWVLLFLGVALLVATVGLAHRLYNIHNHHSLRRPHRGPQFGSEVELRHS
Method in brief: (§1)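 Conscious, unrestrained male Sprague-Dawley rats (225–275 g) with indwelling aortic and vena caval catheters, recovered ≥2 weeks. […] Compound given iv in 0.1 mL water or 5% NaHCO3, responses followed up to 70 min. Maximum % inhibition is the mean of four rats per dose; ED50 interpolated from plots of ≥3 doses.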

[2] = target: T1, Angiotensin-converting enzyme (Rattus norvegicus); test: In vivo oral activity in normotensive rat and percent maximal inhibition of the angiotensin I pressor response; type: functional, organism-based
Method in brief: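 Catheterized conscious, unrestrained male Sprague-Dawley rats (225–275 g), recovered ≥2 weeks. […] Oral dose in 0.1 mL water, 5% NaHCO3 or 1% agar suspension. Aortic pressure read by transducer for up to 280 min. Maximum % inhibition is the mean of four animals per dose.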

[3] = target: T2, Angiotensin-converting enzyme (Oryctolagus cuniculus, UniProt P12822); test: Inhibition of rabbit lung angiotensin I converting enzyme (ACE) using hippuryl-histidyl-leucine as substrate; conditions: read-out: I50
T2 sequence (P12822 whole entry): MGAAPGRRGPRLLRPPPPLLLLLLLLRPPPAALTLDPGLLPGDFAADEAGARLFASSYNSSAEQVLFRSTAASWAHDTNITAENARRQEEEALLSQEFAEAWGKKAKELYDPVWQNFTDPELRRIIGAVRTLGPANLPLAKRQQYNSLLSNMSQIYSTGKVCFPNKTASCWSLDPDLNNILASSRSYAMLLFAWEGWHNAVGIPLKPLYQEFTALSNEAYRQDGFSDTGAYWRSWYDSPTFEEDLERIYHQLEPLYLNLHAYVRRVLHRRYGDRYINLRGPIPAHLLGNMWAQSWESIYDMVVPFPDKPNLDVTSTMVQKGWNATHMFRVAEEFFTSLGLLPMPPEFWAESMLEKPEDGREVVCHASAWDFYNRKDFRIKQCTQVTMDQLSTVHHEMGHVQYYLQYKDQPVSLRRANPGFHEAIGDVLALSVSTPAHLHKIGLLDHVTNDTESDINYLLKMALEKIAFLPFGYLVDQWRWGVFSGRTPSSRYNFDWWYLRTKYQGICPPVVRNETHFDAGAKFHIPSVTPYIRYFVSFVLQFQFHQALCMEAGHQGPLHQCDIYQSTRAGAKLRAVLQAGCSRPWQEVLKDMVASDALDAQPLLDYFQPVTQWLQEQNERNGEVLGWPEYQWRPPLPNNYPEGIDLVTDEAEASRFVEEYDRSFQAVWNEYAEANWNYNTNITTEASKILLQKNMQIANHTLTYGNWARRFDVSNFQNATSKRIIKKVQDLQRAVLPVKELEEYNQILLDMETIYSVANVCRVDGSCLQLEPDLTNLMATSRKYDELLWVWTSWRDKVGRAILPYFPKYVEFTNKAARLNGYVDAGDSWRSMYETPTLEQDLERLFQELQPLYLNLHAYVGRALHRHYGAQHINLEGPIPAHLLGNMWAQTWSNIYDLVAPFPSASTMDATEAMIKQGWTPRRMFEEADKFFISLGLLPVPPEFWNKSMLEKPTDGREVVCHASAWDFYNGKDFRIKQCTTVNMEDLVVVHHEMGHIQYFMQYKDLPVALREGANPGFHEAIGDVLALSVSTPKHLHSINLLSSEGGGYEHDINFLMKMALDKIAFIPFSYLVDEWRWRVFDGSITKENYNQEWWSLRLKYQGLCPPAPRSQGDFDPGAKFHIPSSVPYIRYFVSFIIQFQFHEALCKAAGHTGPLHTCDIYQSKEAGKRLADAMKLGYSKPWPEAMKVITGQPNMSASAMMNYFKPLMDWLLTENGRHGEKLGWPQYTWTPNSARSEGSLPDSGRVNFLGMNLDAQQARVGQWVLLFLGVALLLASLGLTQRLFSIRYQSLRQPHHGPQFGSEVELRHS

[4] = target: T2, Angiotensin-converting enzyme; test: Evaluated for inhibitory activity against rabbit lung angiotensin I converting enzyme (ACE) using hippuryl-histidyl-leucine as substrate; conditions: read-out: I50
[5] = target: T1, Angiotensin-converting enzyme (Rattus norvegicus); test: In vivo dose required to produce 50% inhibition against angiotensin I (AI) in normotensive rat after intravenous administration; type: functional, organism-based; method in brief: as §1

| SMILES | ED50 [1] [µmol/kg] | inhibition [2] [%] | pIC50 [3] | pIC50 [4] | ED50 [5] [µmol/kg] |
| --- | --- | --- | --- | --- | --- |
| NCCCC[C@H](OP(=O)(O)CCCCc1ccccc1)C(=O)N1[C@H](C(=O)O)C[C@@H]2CCCC[C@@H]21 | 0.1 | 14 | 7.55 |  |  |
| NCCCC[C@H](OP(=O)(O)CCCCc1ccccc1)C(=O)N(CC(=O)O)c1ccccc1 | 0.136 | 53 |  | 7.54 |  |
| NCCCC[C@H](OP(=O)(O)CCCCc1ccccc1)C(=O)N1C[C@H](C2CCCCC2)C[C@H]1C(=O)O | 0.11 | 15 | 7.51 |  |  |
| COc1ccc(N(CC(=O)O)C(=O)[C@H](CCCCN)OP(=O)(O)CCCCc2ccccc2)cc1OC | 0.04 | 62 | 7.46 |  |  |
| NCCCC[C@H](OP(=O)(O)CCCCc1ccccc1)C(=O)N1[C@H](C(=O)O)C[C@@H]2CCC[C@@H]21 |  | 41 | 7.59 |  | 0.035 |
| NCCCC[C@H](OP(=O)(O)CCCCc1ccccc1)C(=O)N1C[C@@H](Sc2ccccc2)C[C@H]1C(=O)O | 0.047 | 15 | 8.52 |  |  |
| NCCCC[C@H](OP(=O)(O)CCCCc1ccccc1)C(=O)N1C[C@@H](C2CCCCC2)C[C@H]1C(=O)O | 0.06 | 33 | 7.96 |  |  |
| NCCCC[C@H](OP(=O)(O)CCCCc1ccccc1)C(=O)N1CC(F)(F)C[C@H]1C(=O)O | 0.162 | 49 | 6.77 |  |  |
| NCCCC[C@H](OP(=O)(O)CCCCc1ccccc1)C(=O)N1C[C@H](F)C[C@H]1C(=O)O |  |  | 6.49 |  |  |
| NCCCC[C@H](OP(=O)(O)CCCCc1ccccc1)C(=O)N1C[C@H](Sc2ccccc2)C[C@H]1C(=O)O | 0.066 | 11 | 8.59 |  |  |
| NCCCC[C@H](OP(=O)(O)CCCCc1ccccc1)C(=O)N1CCS[C@H]1C(=O)O | 0.163 | 50 | 7.09 |  |  |
| NCCCC[C@H](OP(=O)(O)CCCCc1ccccc1)C(=O)N1C[C@H](c2ccccc2)C[C@H]1C(=O)O |  |  | 6.57 |  |  |
| NCCCC[C@H](OP(=O)(O)CCCCc1ccccc1)C(=O)N(CC(=O)O)C1CCCCC1 | 0.106 | 31 | 7.66 |  |  |
| CS[C@@H]1C[C@@H](C(=O)O)N(C(=O)[C@H](CCCCN)OP(=O)(O)CCCCc2ccccc2)C1 | 0.031 | 16 | 8.03 |  |  |
| NCCCC[C@H](OP(=O)(O)CCCCc1ccccc1)C(=O)N(CC(=O)O)C1Cc2ccccc2C1 | 0.196 |  |  | 7.57 |  |
| CSC1(SC)C[C@@H](C(=O)O)N(C(=O)[C@H](CCCCN)OP(=O)(O)CCCCc2ccccc2)C1 | 0.14 | 45 | 7.80 |  |  |
| NCCCC[C@H](OP(=O)(O)CCCCc1ccccc1)C(=O)N1c2ccccc2C[C@H]1C(=O)O |  | 13 | 8.36 |  | < 0.014 |
| NCCCC[C@H](OP(=O)(O)CCCCc1ccccc1)C(=O)N1C[C@@H](Cc2ccccc2)C[C@H]1C(=O)O | 0.026 | 14 | 9.00 |  |  |
| NCCCC[C@H](OP(=O)(O)CCCCc1ccccc1)C(=O)N1COC[C@H]1C(=O)O | 0.677 |  | 6.84 |  |  |
| NCCCC[C@H](OP(=O)(O)CCCCc1ccccc1)C(=O)N1CC=C[C@H]1C(=O)O | 0.105 | 73 | 7.37 |  |  |
| CS[C@H]1C[C@@H](C(=O)O)N(C(=O)[C@H](CCCCN)OP(=O)(O)CCCCc2ccccc2)C1 | 0.059 | 8 | 8.01 |  |  |
| NCCCC[C@H](OP(=O)(O)CCCCc1ccccc1)C(=O)N1C[C@@H](O)C[C@H]1C(=O)O | 0.033 | 69 | 7.60 |  |  |
| NCCCC[C@H](OP(=O)(O)CCCCc1ccccc1)C(=O)N1C[C@@H](c2ccccc2)C[C@H]1C(=O)O | 0.037 | 58 | 8.46 |  |  |
| NCCCC[C@H](OP(=O)(O)CCCCc1ccccc1)C(=O)N(CC(=O)O)c1ccc2c(c1)OCO2 | 0.1 | 69 | 7.62 |  |  |
| NCCCC[C@H](OP(=O)(O)CCCCc1ccccc1)C(=O)N1C[C@H](O)C[C@H]1C(=O)O | 0.339 |  | 6.85 |  |  |
| NCCCC[C@H](OP(=O)(O)CCCCc1ccccc1)C(=O)N1CCC[C@H]1C(=O)O | 0.063 | 90 |  |  |  |
| NCCCC[C@H](OP(=O)(O)CCCCc1ccccc1)C(=O)N1C[C@@H](F)C[C@H]1C(=O)O |  |  | 6.80 |  |  |
| COc1ccc(N(CC(=O)O)C(=O)[C@H](CCCCN)OP(=O)(O)CCCCc2ccccc2)cc1 | 0.043 | 40 | 7.41 |  |  |
| NCCCC[C@H](OP(=O)(O)CCCCc1ccccc1)C(=O)N1CC2(C[C@H]1C(=O)O)SCCS2 | 0.018 | 51 | 8.82 |  |  |
| NCCCC[C@H](OP(=O)(O)CCCCc1ccccc1)C(=O)N1CSC[C@H]1C(=O)O | 0.124 | 46 | 7.04 |  |  |
